Tests used:
Ephrin type-B receptor 4 [1] = target: T1, Ephrin type-B receptor 4 (Homo sapiens, UniProt P54760); assay: Inhibition of EphB4 assessed as blockade of synthetic substrate phosphorylation by FRET assay
T1 sequence (P54760 whole entry): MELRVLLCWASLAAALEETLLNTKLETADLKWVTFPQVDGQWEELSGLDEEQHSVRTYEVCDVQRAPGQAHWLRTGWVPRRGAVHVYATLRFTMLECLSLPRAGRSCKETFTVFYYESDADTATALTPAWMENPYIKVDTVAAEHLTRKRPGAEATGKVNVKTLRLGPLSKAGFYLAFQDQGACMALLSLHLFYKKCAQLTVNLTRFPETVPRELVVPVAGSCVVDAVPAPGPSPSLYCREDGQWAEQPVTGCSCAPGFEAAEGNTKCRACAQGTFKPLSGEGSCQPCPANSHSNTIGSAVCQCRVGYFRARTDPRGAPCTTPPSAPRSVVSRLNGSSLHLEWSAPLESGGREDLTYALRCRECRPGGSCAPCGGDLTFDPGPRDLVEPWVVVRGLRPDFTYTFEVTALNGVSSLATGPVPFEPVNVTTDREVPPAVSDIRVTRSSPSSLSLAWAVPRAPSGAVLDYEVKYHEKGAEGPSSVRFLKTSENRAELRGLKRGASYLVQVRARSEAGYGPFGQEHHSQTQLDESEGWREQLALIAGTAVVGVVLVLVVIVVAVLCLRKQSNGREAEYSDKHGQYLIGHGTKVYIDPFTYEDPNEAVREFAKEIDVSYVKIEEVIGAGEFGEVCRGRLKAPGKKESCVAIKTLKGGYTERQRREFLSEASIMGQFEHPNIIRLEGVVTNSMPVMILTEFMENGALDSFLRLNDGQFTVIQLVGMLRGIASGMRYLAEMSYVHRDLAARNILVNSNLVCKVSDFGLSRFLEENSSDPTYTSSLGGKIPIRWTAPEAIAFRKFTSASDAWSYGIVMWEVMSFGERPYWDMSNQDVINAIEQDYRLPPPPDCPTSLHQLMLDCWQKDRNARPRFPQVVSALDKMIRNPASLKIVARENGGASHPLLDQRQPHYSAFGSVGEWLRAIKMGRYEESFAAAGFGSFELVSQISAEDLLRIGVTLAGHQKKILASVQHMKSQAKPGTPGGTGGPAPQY

Ephrin type-B receptor 4 [2] = target: T1, Ephrin type-B receptor 4; assay: Inhibition of EphB4 by [gamma33-P]ATP based assay
[3] = target: Mitogen-activated protein kinase 3 (Homo sapiens) (UniProt P27361); assay: Inhibition of ERK1 assessed as remaining enzyme activity at 3 uM relative to DMSO
Method in brief: (§1)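 Dundee kinase panel, radiometric: [γ-33P]ATP (800 cpm/pmol) at 5, 20 or 50 μM, at or below each kinase's ATP Km; 10 mM magnesium acetate; robotic, room temperature, 30 min. Reactions started with MgATP, stopped with orthophosphoric acid, spotted onto P81 filters. Inhibitor tested at a single concentration; mean % activity of duplicates relative to DMSO control.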

[4] = target: Glycogen synthase kinase-3 beta (Homo sapiens) (UniProt P49841); assay: Inhibition of GSK3-beta assessed as remaining enzyme activity at 3 uM relative to DMSO; method in brief: as §1
[5] = target: Dual specificity tyrosine-phosphorylation-regulated kinase 2 (Homo sapiens) (UniProt Q92630); assay: Inhibition of DYRK2 assessed as remaining enzyme activity at 3 uM relative to DMSO; method in brief: as §1
[6] = target: Inhibitor of nuclear factor kappa-B kinase subunit beta (Homo sapiens) (UniProt O14920); assay: Inhibition of IKK-beta assessed as remaining enzyme activity at 3 uM relative to DMSO; method in brief: as §1
[7] = target: Insulin receptor-related protein (Homo sapiens) (UniProt P14616); assay: Inhibition of IRR assessed as remaining enzyme activity at 3 uM relative to DMSO; method in brief: as §1
[8] = target: Tyrosine-protein kinase SYK (Homo sapiens) (UniProt P43405); assay: Inhibition of SYK assessed as remaining enzyme activity at 3 uM relative to DMSO
[9] = target: LIM domain kinase 1 (Homo sapiens) (UniProt P53667); assay: Binding affinity to LIMK1 assessed as percentage of kinase remaining bound to the bead at 1 uM by T7 phage display based binding assay
Method in brief: (§2)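 Competition binding assay run by a contract lab. Each kinase was expressed as a fusion to T7 phage, full-length for small kinases and catalytic domain for large ones. Phage were mixed with an immobilized known kinase inhibitor on streptavidin magnetic beads and with test compound at a single 1 μM. Kinase/phage still bound to the beads was quantified by qPCR and expressed as % of DMSO control.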

[10] = target: Mitogen-activated protein kinase kinase kinase kinase 2 (Homo sapiens) (UniProt Q12851); assay: Inhibition of GCK assessed as remaining enzyme activity at 1 uM relative to DMSO; method in brief: as §1
[11] = target: Discoidin domain-containing receptor 2 (Homo sapiens) (UniProt Q16832); assay: Binding affinity to DDR2 assessed as percentage of kinase remaining bound to the bead at 1 uM by T7 phage display based binding assay; method in brief: as §2
[12] = target: Epidermal growth factor receptor (Homo sapiens) (UniProt P00533); assay: Binding affinity to EGFR assessed as percentage of kinase remaining bound to the bead at 1 uM by T7 phage display based binding assay
Method in brief: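 Kinases expressed as T7 phage fusions (full-length for small kinases, catalytic domain for large). Phage mixed with an immobilized known kinase inhibitor on streptavidin magnetic beads plus test compound at a single 1 μM concentration. Ligand displacement from the ATP site was read by quantitative PCR as % kinase/phage still bead-bound versus DMSO control. Human kinases.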

[13] = target: Tyrosine-protein kinase FRK (Homo sapiens) (UniProt P42685); assay: Binding affinity to FRK assessed as percentage of kinase remaining bound to the bead at 1 uM by T7 phage display based binding assay; method in brief: as §2
[14] = target: Inhibitor of nuclear factor kappa-B kinase subunit beta (Homo sapiens) (UniProt O14920); assay: Inhibition of IKK-beta assessed as remaining enzyme activity at 1 uM relative to DMSO
Method in brief: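 Radiometric kinase assay run robotically at room temperature for 30 min, linear in time and enzyme. Conditions: 10 mM magnesium acetate, [γ-33P]ATP (800 cpm/pmol) at 5, 20 or 50 μM per kinase, at or below its ATP Km. Started with MgATP and stopped with orthophosphoric acid, then spotted on P81 filters. Reported as mean % activity of duplicates versus DMSO controls.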

[15] = target: Serine/threonine-protein kinase PAK 5 (Homo sapiens) (UniProt Q9P286); assay: Inhibition of PAK5 assessed as remaining enzyme activity at 1 uM relative to DMSO
Method in brief: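 Radiometric kinase assay run robotically at room temperature for 30 min. Contained 10 mM magnesium acetate and [γ-33P]ATP (800 cpm/pmol) at 5, 20 or 50 μM, chosen per kinase to be at or below its ATP Km. Reactions were started with MgATP, stopped with orthophosphoric acid and spotted onto P81 filters. Result is mean % activity of duplicates at one inhibitor concentration versus DMSO control.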

[16] = target: Mitogen-activated protein kinase 11 (Homo sapiens) (UniProt Q15759); assay: Inhibition of p38beta assessed as remaining enzyme activity at 1 uM relative to DMSO
[17] = target: Serine/threonine-protein kinase Sgk1 (Homo sapiens) (UniProt O00141); assay: Inhibition of SGK1 assessed as remaining enzyme activity at 1 uM relative to DMSO
Chain of Serine/threonine-protein kinase Sgk1 (Homo sapiens) (O00141 whole entry): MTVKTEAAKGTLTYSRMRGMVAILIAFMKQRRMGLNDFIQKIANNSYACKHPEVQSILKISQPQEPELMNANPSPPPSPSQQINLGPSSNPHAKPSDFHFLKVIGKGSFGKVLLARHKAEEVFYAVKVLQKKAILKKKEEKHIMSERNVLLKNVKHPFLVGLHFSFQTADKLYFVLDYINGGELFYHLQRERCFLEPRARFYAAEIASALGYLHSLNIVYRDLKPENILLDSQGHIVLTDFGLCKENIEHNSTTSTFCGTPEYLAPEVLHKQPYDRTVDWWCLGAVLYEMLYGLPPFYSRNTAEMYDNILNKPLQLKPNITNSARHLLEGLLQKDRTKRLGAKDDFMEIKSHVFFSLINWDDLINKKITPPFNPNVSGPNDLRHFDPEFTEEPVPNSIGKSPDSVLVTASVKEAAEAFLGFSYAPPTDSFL

Chain of Inhibitor of nuclear factor kappa-B kinase subunit beta (Homo sapiens) (O14920 whole entry): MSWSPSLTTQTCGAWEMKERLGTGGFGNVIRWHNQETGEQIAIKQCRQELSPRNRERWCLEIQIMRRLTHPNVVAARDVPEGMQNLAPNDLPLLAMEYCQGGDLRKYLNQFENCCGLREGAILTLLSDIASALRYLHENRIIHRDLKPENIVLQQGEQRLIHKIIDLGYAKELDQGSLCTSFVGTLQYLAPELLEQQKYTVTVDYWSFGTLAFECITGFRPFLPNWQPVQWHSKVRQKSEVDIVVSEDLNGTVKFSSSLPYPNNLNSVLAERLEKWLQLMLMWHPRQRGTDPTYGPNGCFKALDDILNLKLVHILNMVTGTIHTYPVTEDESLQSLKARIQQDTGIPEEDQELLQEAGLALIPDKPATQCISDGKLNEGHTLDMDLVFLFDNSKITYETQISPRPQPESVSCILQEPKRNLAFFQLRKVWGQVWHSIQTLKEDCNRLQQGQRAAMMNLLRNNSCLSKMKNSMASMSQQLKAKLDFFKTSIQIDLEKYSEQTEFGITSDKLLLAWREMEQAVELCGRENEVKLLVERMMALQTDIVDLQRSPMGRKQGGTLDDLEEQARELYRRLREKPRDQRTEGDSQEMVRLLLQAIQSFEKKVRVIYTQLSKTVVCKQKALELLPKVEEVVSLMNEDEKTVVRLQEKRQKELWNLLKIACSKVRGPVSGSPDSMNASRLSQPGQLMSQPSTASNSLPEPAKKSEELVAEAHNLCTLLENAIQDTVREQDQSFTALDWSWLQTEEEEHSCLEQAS
Chain of Mitogen-activated protein kinase 3 (Homo sapiens) (P27361 whole entry): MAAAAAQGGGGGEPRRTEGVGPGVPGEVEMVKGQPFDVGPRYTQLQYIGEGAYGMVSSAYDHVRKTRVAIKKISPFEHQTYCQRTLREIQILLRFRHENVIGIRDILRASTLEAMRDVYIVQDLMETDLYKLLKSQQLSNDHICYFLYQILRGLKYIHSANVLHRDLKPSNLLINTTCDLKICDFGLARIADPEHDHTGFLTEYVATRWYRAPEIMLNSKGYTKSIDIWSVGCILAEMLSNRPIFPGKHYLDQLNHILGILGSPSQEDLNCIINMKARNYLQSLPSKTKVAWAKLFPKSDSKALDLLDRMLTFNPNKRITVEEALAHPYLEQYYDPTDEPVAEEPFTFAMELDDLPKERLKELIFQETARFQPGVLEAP
Chain of Dual specificity tyrosine-phosphorylation-regulated kinase 2 (Homo sapiens) (Q92630 whole entry): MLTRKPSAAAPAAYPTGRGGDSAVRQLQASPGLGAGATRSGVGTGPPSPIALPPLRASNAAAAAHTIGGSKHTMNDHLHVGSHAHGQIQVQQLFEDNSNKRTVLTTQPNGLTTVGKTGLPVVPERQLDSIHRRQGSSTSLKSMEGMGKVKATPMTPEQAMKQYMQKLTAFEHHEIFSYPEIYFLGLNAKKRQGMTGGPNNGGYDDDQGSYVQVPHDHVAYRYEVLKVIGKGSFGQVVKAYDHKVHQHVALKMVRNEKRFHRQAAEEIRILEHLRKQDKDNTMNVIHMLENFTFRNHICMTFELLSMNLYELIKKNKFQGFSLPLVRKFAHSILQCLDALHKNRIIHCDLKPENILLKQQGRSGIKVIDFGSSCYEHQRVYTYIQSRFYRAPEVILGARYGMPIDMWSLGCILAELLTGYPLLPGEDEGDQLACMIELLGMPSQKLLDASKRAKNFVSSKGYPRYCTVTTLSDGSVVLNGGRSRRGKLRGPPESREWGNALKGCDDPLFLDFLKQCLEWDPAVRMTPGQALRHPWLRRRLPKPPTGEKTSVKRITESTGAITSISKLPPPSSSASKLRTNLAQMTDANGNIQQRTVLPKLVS
Chain of Mitogen-activated protein kinase 11 (Homo sapiens) (Q15759 whole entry): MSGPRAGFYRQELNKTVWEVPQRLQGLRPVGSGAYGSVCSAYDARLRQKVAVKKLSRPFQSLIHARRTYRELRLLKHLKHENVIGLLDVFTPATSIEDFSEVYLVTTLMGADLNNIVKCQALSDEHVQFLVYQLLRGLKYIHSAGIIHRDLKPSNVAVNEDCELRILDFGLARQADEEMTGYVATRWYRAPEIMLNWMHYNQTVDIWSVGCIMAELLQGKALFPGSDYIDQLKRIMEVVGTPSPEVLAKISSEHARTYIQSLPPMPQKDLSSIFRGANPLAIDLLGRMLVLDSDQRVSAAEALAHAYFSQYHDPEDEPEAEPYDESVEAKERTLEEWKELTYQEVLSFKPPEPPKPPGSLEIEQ
Chain of Insulin receptor-related protein (Homo sapiens) (P14616 27-742 limits assumed): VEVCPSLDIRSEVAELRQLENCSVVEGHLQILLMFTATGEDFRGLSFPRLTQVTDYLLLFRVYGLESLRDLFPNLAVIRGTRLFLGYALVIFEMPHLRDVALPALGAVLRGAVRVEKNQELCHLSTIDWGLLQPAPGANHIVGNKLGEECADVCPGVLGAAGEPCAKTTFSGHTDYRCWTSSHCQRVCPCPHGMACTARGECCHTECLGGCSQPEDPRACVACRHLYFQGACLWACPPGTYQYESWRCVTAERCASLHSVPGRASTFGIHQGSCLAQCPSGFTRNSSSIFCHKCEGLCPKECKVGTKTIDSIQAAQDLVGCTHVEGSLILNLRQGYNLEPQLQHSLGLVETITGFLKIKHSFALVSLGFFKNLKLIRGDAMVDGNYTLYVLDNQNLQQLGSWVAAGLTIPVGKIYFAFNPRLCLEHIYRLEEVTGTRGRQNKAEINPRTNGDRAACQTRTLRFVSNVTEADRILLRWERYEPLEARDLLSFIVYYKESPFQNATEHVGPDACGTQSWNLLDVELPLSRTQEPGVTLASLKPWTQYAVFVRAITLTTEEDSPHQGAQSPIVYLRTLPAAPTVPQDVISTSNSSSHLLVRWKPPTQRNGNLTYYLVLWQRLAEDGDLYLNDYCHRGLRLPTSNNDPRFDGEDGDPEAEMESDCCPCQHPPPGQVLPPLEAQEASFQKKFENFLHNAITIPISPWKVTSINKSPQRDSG
Chain of Insulin receptor-related protein (Homo sapiens) (P14616 747-1297 limits assumed): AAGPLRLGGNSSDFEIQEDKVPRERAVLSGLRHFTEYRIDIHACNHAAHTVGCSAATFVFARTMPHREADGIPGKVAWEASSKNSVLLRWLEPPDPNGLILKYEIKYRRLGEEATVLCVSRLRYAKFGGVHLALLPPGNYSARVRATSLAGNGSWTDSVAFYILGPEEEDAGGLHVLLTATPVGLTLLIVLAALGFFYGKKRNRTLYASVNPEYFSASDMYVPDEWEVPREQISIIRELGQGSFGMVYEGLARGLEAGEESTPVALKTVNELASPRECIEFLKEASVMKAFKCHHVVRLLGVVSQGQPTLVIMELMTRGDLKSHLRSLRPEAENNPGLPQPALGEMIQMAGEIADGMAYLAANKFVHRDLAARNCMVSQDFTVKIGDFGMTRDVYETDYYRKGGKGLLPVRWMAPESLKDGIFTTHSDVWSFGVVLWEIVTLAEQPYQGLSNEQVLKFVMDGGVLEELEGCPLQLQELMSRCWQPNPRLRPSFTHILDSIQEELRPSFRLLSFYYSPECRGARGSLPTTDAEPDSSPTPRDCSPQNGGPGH
Chain of Epidermal growth factor receptor (Homo sapiens) (P00533 whole entry, the tested form may be a part): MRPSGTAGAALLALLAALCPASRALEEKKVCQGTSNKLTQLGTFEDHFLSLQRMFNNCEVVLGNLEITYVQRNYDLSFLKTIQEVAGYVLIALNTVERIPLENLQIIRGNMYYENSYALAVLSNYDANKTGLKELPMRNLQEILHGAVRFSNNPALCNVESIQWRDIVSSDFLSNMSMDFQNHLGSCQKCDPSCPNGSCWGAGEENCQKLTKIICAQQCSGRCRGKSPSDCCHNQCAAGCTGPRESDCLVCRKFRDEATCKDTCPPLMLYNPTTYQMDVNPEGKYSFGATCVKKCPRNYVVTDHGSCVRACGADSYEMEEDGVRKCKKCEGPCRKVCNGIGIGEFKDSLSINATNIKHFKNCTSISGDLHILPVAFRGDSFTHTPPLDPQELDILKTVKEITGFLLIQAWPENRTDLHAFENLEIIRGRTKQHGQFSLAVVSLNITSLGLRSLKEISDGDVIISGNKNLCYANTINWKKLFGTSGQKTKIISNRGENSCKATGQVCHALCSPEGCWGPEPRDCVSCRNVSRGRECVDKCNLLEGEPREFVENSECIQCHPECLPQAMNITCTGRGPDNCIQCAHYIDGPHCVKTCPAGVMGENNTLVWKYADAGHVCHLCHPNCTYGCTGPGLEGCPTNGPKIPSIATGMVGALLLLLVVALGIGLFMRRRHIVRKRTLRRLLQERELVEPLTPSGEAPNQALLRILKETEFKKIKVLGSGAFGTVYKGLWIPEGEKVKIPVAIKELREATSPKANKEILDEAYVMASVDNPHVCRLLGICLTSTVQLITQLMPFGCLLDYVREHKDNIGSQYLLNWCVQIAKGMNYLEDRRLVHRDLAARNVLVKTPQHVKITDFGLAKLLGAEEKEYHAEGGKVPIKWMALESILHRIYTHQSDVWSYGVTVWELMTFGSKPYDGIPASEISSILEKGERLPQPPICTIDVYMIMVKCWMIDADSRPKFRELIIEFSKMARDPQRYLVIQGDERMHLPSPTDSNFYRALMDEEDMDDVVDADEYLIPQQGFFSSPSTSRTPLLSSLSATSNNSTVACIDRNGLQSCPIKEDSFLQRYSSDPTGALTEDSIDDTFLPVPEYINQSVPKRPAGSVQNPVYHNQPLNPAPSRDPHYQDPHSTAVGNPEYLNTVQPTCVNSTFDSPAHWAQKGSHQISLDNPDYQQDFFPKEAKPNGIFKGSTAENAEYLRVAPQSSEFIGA

IC50 (Ephrin type-B receptor 4 [1]) [nM]	IC50 (Ephrin type-B receptor 4 [2]) [nM]	Activity [3] [%]	Activity [4] [%]	Activity [5] [%]	Activity [6] [%]	Activity [7] [%]	Activity [8] [%]	Activity [9] [%]	Activity [10] [%]	Activity [11] [%]	Activity [12] [%]	Activity [13] [%]	Activity [14] [%]	Activity [15] [%]	Activity [16] [%]	Activity [17] [%]	Compound
180	47	97	102	94	92	110	94										COc1ccccc1-n1c(-c2ccccc2C)cn2c3c(=O)[nH]c(=O)n(C)c3nc12
5	1.6							83	22	21	8.6	0.3	86	94	83	78	COc1ccccc1-n1c(-c2cc(O)ccc2C)cn2c3c(=O)[nH]c(=O)n(C)c3nc12

From ChEMBL document CHEMBL1154183, “Structure-based optimization of potent and selective inhibitors of the tyrosine kinase erythropoietin producing human hepatocellular carcinoma receptor B4 (EphB4)” (J Med Chem, 2009)
